We go through three compounds from ChEMBL document CHEMBL1122782, “Bulky amine analogues of ketoprofen: potent antiinflammatory agents” (J Med Chem, 1984).

A word on the ED50: it is the midpoint of the dose-response relation. Low values mean greater potency, high ones weaker potency. In general, Inhibition refers to the relative decrease from the control value, in per cent. By IC50 is commonly meant the concentration needed to halve the response being measured. A lower IC50 goes with higher potency. Broadly, the inhibition in vivo is how much of the control response was suppressed.

For experiment [1], the species on record is Rattus norvegicus. Nature of the experiment: Effective Dose 50 is the amount of material required to elicit inflammatory effect in 50% of an animal population. Format: functional. In outline: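 In the 21-day adjuvant arthritis test in male Sprague-Dawley rats, daily gavage started on the day of M. butyricum injection. At the end, total hind paw volume was measured by mercury displacement. ED50 is the dose giving 50% inhibition of total hind paw volume change.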

Experiment [2] has as its system Rattus norvegicus. In words: Antiinflammatory efficacy is measured by the percent inhibition of paw volume during the 3 week adjuvant arthritis test at 0.02 mM/kg (7.28 mg). Format: functional. In outline: (§1)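 Male Sprague-Dawley rats (200–230 g) were used in groups of eight. Each received 0.1 mL of 0.6% M. butyricum in heavy mineral oil into the plantar tissue of one hind paw. Daily oral gavage in 1% gum tragacanth or corn oil-water emulsion began on the injection day and ran 21 days. Total hind paw volume was measured by mercury displacement, and inhibition was taken versus vehicle-treated adjuvant controls.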

For experiment [3], the system named is Rattus norvegicus. Nature of the experiment: Antiinflammatory efficacy is measured by the percent inhibition of paw volume during the 3 week adjuvant arthritis test at 0.08 mM/kg (29.1 mg). It is filed as functional. Summed up:
as §1

The subject of experiment [4] is Rattus norvegicus. In words: The mean increase in paw volume was compared between drug treated groups and placebo to calculate the percent inhibition in rats at 0.02 mmol/kg by carrageenan Edema Assay; 30-39. It is filed as functional.
For experiment [5], the system named is Rattus norvegicus. Nature of the experiment: The percent inhibition was calculated from the average differences in hind paw volume between the adjuvant injected controls and the adjuvant-injected medicated rats at 0.08 mmol/kg; 60-69. It is filed as functional.
For experiment [6], the system named is Rattus norvegicus. In words: Antiinflammatory efficacy is measured by the percent inhibition of paw volume during the 3 week adjuvant arthritis test at 0.005 mM/kg (1.82 mg). It is filed as functional. Summed up: as §1
In experiment [7] the test system is Rattus norvegicus. In words: Ulcerogenicity was measured in intestine during the 3 week adjuvant arthritis test, no of animals with ulcers out of 8 animals tested at 0.08 mM/kg (29.1 mg) was reported. It is filed as functional. Summed up: (§2)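 In the 21-day adjuvant arthritis model, male Sprague-Dawley rats (200–230 g) received an M. butyricum mineral-oil suspension into one hind paw. They were dosed daily by gavage from the day of injection. At the end of the study the rats were killed, and the small intestines were examined for ulcers. Results are given as the number of ulcerated animals over the number tested.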

The test system of experiment [8] is Rattus norvegicus. In words: Ulcerogenicity was measured in stomach during the 3 week adjuvant arthritis test, no of animals with ulcers out of 7 animals tested at 0.32 mM/kg (116.4 mg) was reported. Format: functional. Summed up: (§3)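 Male Sprague-Dawley rats (200–230 g) were injected in the plantar tissue of one hind paw with 0.1 mL of 0.6% M. butyricum suspension in heavy mineral oil. Daily oral gavage began on the day of adjuvant injection and ran for the 21 days, with drug suspended in 1% gum tragacanth or a corn oil-water emulsion. At the end the rats were sacrificed and the small intestine and stomach were examined for ulcers. Results are given as animals with ulcers/animals tested.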

Experiment [9] has as its system Rattus norvegicus. Nature of the experiment: Ulcerogenicity was measured in stomach during the 3 week adjuvant arthritis test, no of animals with ulcers out of 8 animals tested at 0.08 mM/kg (29.1 mg) was reported. It is filed as functional. Summed up:
as §3

Experiment [10] relates to Rattus norvegicus. Nature of the experiment: Ulcerogenicity was measured in stomach during the 3 week adjuvant arthritis test, no of animals with ulcers out of 8 animals tested at 0.16 mM/kg (58.2 mg) was reported. Format: functional. Summed up:
as §3

In experiment [11] the test system is Rattus norvegicus. In words: Antiinflammatory efficacy is measured by the weight gain in rats during the 3 week adjuvant arthritis test at 0.16 mM/kg (58.2 mg). It is filed as functional. Summed up: (§4)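 Rats were adjuvant-injected (M. butyricum in mineral oil, one hind paw) or given a mineral-oil placebo. They were dosed by gavage daily for 21 days from the injection day, with vehicle only for both control groups, then weighed at the end. Weight gain % = (treated − adjuvant control)/(negative control − adjuvant control) × 100.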

In experiment [12] the test system is Rattus norvegicus. In words: Antiinflammatory efficacy is measured by the weight gain in rats during the 3 week adjuvant arthritis test at 0.32 mM/kg (116.4 mg). It is filed as functional. Summed up:
(§5)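 Male Sprague-Dawley rats (200–230 g), eight per group, received 0.1 mL of 0.6% M. butyricum in heavy mineral oil (negative controls: mineral oil) into one hind-paw plantar tissue. Daily gavage in 1% gum tragacanth or corn oil-water emulsion began on the injection day, for 21 days. Weight gain is expressed as (treated − adjuvant control)/(negative control − adjuvant control) × 100.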

For experiment [13], the system named is Rattus norvegicus. Nature of the experiment: Ulcerogenicity was measured in intestine during the 3 week adjuvant arthritis test.(animals with ulcers/animals in test) at 0.16 mM/kg (58.2 mg); 4/8. Format: functional. Summed up:
as §3

The subject of experiment [14] is Rattus norvegicus. In words: Antiinflammatory efficacy is measured by the weight gain in rats during the 3 week adjuvant arthritis test at 0.02 mM/kg (7.28 mg). It is filed as functional. In outline: as §4
The subject of experiment [15] is Rattus norvegicus. Nature of the experiment: Antiinflammatory efficacy is measured by the weight gain in rats during the 3 week adjuvant arthritis test at 0.08 mM/kg (29.1 mg). It is filed as functional. Summed up:
as §4

The test system of experiment [16] is Rattus norvegicus. In words: Antiinflammatory efficacy is measured by the weight gain in rats during the 3 week adjuvant arthritis test at 0.005 mM/kg (1.82 mg). It is filed as functional. Summed up: as §4
Experiment [17] has as its system Rattus norvegicus. In words: Ulcerogenicity was measured in intestine during the 3 week adjuvant arthritis test, no of animals with ulcers out of 7 animals tested at 0.32 mM/kg (116.4 mg) was reported. Format: functional. Summed up:
as §2

Experiment [18] concerns the target prostaglandin synthetase (Bos taurus). Nature of the experiment: Inhibitory concentration against prostaglandin synthetase from bull seminal vesicles.
The next experiment is filed under the species Mus musculus. Nature of the experiment: Effective Dose 50 is the amount of material required to elicit analgesic effect in 50% of an animal population.
For experiment [19], the species on record is Rattus norvegicus. Nature of the experiment: Compound was evaluated for highest non-ulcerogenic dose (less than 50% ulcer incidence). Format: functional. The settings on record: read-out: ED50. Summed up: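 Taken from the 21-day adjuvant arthritis test in male Sprague-Dawley rats dosed orally each day from the day of adjuvant injection. Small intestines and stomachs were examined for ulceration at the end. The value is the highest dose giving less than 50% ulcer incidence.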

Experiment [20] relates to Rattus norvegicus. In words: Antiinflammatory efficacy is measured by the weight gain in rats during the 3 week adjuvant arthritis test at 0.278 mM/kg (57.2 mg). Format: functional. Summed up: as §5
Experiment [21] deals with Rattus norvegicus. Nature of the experiment: Antiinflammatory efficacy is measured by the weight gain in rats during the 3 week adjuvant arthritis test at 0.55 mM/kg (113 mg). It is filed as functional. Summed up:
as §5

The test system of experiment [22] is Rattus norvegicus. In words: The mean increase in paw volume was compared between drug treated groups and placebo to calculate the percent inhibition in rats at 0.08 mmol/kg by carrageenan Edema Assay; 50-59. Format: functional.

`CC(CN1CCOCC1)c1cccc(C(=O)c2ccccc2)c1.Cl` (stereo not drawn): the ED50 in the experiment filed under Rattus norvegicus [1] amounted to 5 µmol/kg; in the experiment filed under Mus musculus, 8.4 mg/kg. For the same compound, the Inhibition in the experiment with Rattus norvegicus [2] is recorded as 72%; in the experiment with Rattus norvegicus [3], 89%; with Rattus norvegicus [4] it was 30%; with Rattus norvegicus [5] it was 60%; with Rattus norvegicus [6] it was 49%. The Ulcerogenic index with Rattus norvegicus [7] worked out at 5; in the experiment with Rattus norvegicus [8], 1; in the experiment with Rattus norvegicus [9], 0; with Rattus norvegicus [10], 2; in the experiment with Rattus norvegicus [13], 4; in the experiment with Rattus norvegicus [17] it was 7. The Weight gain in the experiment with Rattus norvegicus [11] was found to be 70%; with Rattus norvegicus [12], 46%; with Rattus norvegicus [14], 10%; in the experiment with Rattus norvegicus [15], 43%; in the experiment on Rattus norvegicus [16], 2%. The compound further displayed an IC50 in [18] of 10 µM.

Turning to `CC(C)Cc1ccc(C(C)C(=O)O)cc1` (stereo not drawn) [IBUPROFEN], in the experiment listed under Rattus norvegicus [19], the highest non-ulcerogenic dose came out at 210 µmol/kg. Also, the Weight gain with Rattus norvegicus [20] was determined as 1%; with Rattus norvegicus [21] it was 18%.

Regarding `CC(CN1C(C)CCCC1C)c1cccc(C(=O)c2ccccc2)c1` (stereo not drawn), the inhibition in vivo at 80 µmol/kg in the experiment with Rattus norvegicus [22] is 50%.
